Measured values as given in ChEMBL document CHEMBL1134374, “High-throughput permeability pH profile and high-throughput alkane/water log P with artificial membranes” (J Med Chem, 2001).

Experiments:
[1] = Highest effective permeability across hexadecane membrane (pH 4-8); format: ADME
Outline: (§1)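 Passive permeation from donor to acceptor across a polycarbonate filter (3 µm pores, 9–10 µm thick) coated with hexadecane left after hexane evaporation. Donor held 50 µg/mL compound in buffer with 5% DMSO and 100 mM KCl; acceptor held buffer with 5% DMSO. Incubated 5 h at room temperature with light shaking. Acceptor UV absorbance read at 260–290 nm. Wells below 5 kΩ resistance discarded.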

[2] = Partition coefficient (logD6.8); format: physicochemical; conditions: octanol/water, pH 6.8
[3] = % absorbed in human GI-tract; format: ADME, organism-based; conditions: in vivo, read-out: % absorbed
[4] = Effective permeability (Pe) across a hexadecane membrane (pH 6.8); format: ADME; outline: as §1
[5] = Intrinsic permeability of the compound; format: ADME
Outline: (§2)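 Derived from hexadecane-membrane Pe measured across a pH range, combined with aqueous pKa. Pe is corrected for ionization to give Pul. Pul is then corrected for the unstirred water layer by the Gutknecht–Tosteson relation to give the intrinsic permeability P0.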

[6] = Effective permeability corrected for ionization; format: ADME; outline: as §2
[7] = Partition coefficient (logP) (hexadecane); format: physicochemical; conditions: hexadecane/water
[8] = Intrinsic permeability measured with HDM assay; format: ADME; outline: as §2
[9] = Effective permeability measured with HDM assay; format: ADME; outline: as §1

Row | Compound | Log Pe [1] [cm s-1] | logD ([2]; read-out: logD) | Fa [3] [%] | Log Pe [4] [cm s-1] | Log Po [5] | Log Pe,max [6] | logP [7] | logD [2] | Log Po [8] | Log Pe,max [9]
1 | CN/C(=N/CCSCc1nc[nH]c1C)NC#N [CIMETIDINE] | -4 | 0.1 | 95 | -4 |  |  |  |  |  | 
2 | NC(N)=Nc1nc(CSCCC(N)=NS(N)(=O)=O)cs1 [FAMOTIDINE] | -4.3 | -0.8 | 45 | -4.6 |  |  |  |  |  | 
3 | CC(CCc1ccccc1)NCC(O)c1ccc(O)c(C(N)=O)c1 (configuration not stated) [LABETALOL] | -3.8 | 0.5 | 90 | -4.2 |  |  |  |  |  | 
4 | O=C(O)Cc1ccccc1Nc1c(Cl)cccc1Cl [DICLOFENAC] |  |  |  |  | -1.3 | -3.7 |  |  |  | 
5 | CC(C)(C)NC[C@H](O)COc1nsnc1N1CCOCC1 [TIMOLOL] | -4.2 | -0.7 | 72 | -4.4 | -3.2 | -3.6 | -1 |  |  | 
6 | COCCc1ccc(OCC(O)CNC(C)C)cc1 (configuration not stated) [METOPROLOL] | -4.2 | -0.8 |  | -4.2 | -2.8 | -3.6 | -0.4 |  |  | 
7 | CC(C)NCC(O)COc1cccc2ccccc12 (configuration not stated) [PROPRANOLOL] | -4 |  |  | -4.4 |  |  |  |  |  | 
8 | CN1CCN(C2=Nc3cc(Cl)ccc3Nc3ccccc32)CC1 [CLOZAPINE] |  |  | 100 |  |  |  |  | 3 |  | 
9 | O=C1NC(=O)C(c2ccccc2)(c2ccccc2)N1 [PHENYTOIN] | -4 | 2.2 | 90 | -4 | -3.6 | -4.4 | -0.3 |  |  | 
10 | Nc1nc2c(ncn2COCCO)c(=O)[nH]1 [ACYCLOVIR] | -4.8 | -2 |  | -4.8 |  |  |  |  |  | 
11 | CC(C)(C)NCC(O)c1cc(O)cc(O)c1 (configuration not stated) [TERBUTALINE] | -4.1 | -2 | 70 | -4.1 |  |  |  |  |  | 
12 | CN(C)CCCN1c2ccccc2Sc2ccc(Cl)cc21 [CHLORPROMAZINE] | -3.5 | 2.9 | 100 | -3.7 | 1.3 | -3.6 | 4.7 |  |  | 
13 | CC(=O)[C@H]1CC[C@H]2[C@@H]3CCC4=CC(=O)CC[C@]4(C)[C@H]3CC[C@]12C [PROGESTERONE] | -3.8 | 4.3 | 91 | -3.8 |  |  |  |  |  | 
14 | O=C(O)c1cc(/N=N/c2ccc(S(=O)(=O)Nc3ccccn3)cc2)ccc1O [SULFASALAZINE] | -4.9 | -0.7 |  | -4.9 |  |  |  |  |  | 
15 | CN/C(=C/[N+](=O)[O-])NCCSCc1ccc(CN(C)C)o1 [RANITIDINE] | -4.5 | -1.1 | 50 | -4.6 |  |  |  |  |  | 
16 | O=C(O)CN(CCN(CC(=O)O)Cc1ccccc1O)Cc1ccccc1O | -5.1 | -0.2 | 5 | -5.1 |  |  |  |  |  | 

Row | Compound | Log Pe [1] [cm s-1] | logD ([2]; read-out: logD) | Fa [3] [%] | Log Pe [4] [cm s-1] | Log Po [5] | Log Pe,max [6] | logP [7] | logD [2] | Log Po [8] | Log Pe,max [9]
17 | O=C(O)c1ccccc1O [SALICYLIC ACID] |  |  |  |  | -3.2 | -3.4 | -1 |  |  | 
18 | Cc1ccccc1N1C(=O)c2cc(S(N)(=O)=O)c(Cl)cc2NC1C (configuration not stated) [METOLAZONE] | -4.6 | 4.1 |  | -4.6 |  |  |  |  |  | 
19 | NS(=O)(=O)c1cc2c(cc1Cl)NCNS2(=O)=O [HYDROCHLOROTHIAZIDE] | -4.2 |  | 67 | -4.7 |  |  |  |  |  | 
20 | C[C@]12CC[C@H]3[C@@H](CCC4=CC(=O)CC[C@@]43C)[C@@H]1CC[C@@H]2O [TESTOSTERONE] | -3.5 | 3.9 | 100 | -3.5 |  |  |  |  |  | 
21 | C=CCc1ccccc1OCC(O)CNC(C)C (configuration not stated) [ALPRENOLOL] | -4 | 0.3 |  | -4 | -1.6 | -3.6 | 1.3 |  |  | 
22 | CCCCC(=O)N(Cc1ccc(-c2ccccc2-c2nnn[nH]2)cc1)[C@H](C(=O)O)C(C)C |  | -1.6 | 55 |  |  |  |  |  |  | 
23 | NC(=O)N1c2ccccc2C=Cc2ccccc21 [CARBAMAZEPINE] | -3.9 | 2.4 |  | -3.9 |  |  |  |  |  | 
24 | CN1C(C(=O)Nc2ccccn2)=C(O)c2ccccc2S1(=O)=O [PIROXICAM] | -3.3 | 0.3 |  | -4 |  |  |  |  |  | 
25 | CN(Cc1cnc2nc(N)nc(N)c2n1)c1ccc(C(=O)N[C@@H](CCC(=O)O)C(=O)O)cc1 [METHOTREXATE] | -4.7 | -3 | 20 | -4.7 |  |  |  |  |  | 
26 | CC(C)Cc1ccc(C(C)C(=O)O)cc1 (configuration not stated) [IBUPROFEN] |  |  |  |  | -0.9 | -3.7 | 1.95 |  | -0.9 | -3.7
27 | CC(=O)N(O)CCCCCNC(=O)CCC(=O)N(O)CCCCCNC(=O)CCC(=O)N(O)CCCCCN [DEFEROXAMINE] | -5.3 | -3 | 2 | -5.3 |  |  |  |  |  | 
28 | CC(C(=O)O)c1cccc(C(=O)c2ccccc2)c1 (configuration not stated) [KETOPROFEN] |  |  |  |  | -2.7 | -3.6 |  |  |  | 
29 | N=C(N)NC(=O)c1nc(Cl)c(N)nc1N [AMILORIDE] | -4.4 | -2.1 | 50 | -4.6 |  |  |  |  |  | 
30 | CC(=O)CC(c1ccccc1)c1c(O)c2ccccc2oc1=O (configuration not stated) [WARFARIN] | -3.8 | 0.6 |  | -3.8 | -2.3 | -3.6 | 1 |  |  | 
31 | CCN1CCCC1CNC(=O)c1cc(S(N)(=O)=O)ccc1OC (configuration not stated) [SULPIRIDE] | -4.6 |  |  | -4.6 |  |  |  |  |  | 
32 | N=C(N)N/N=C/c1c(Cl)cccc1Cl [GUANABENZ] | -4.4 | 0.9 |  | -5 | -4.6 | -4.9 | -1.6 |  |  | 
